The record followed here is ChEMBL document CHEMBL1137540, “Synthesis and in vitro evaluation of leishmanicidal and trypanocidal activities of N-quinolin-8-yl-arylsulfonamides” (Bioorg Med Chem, 2007).

SMILES strings stand for the structures. Some results are limits rather than exact numbers.

In series [1] the test system is Leishmania amazonensis. The series is described as follows: Reduction of Leishmania amazonensis 575 infection in mouse peritoneal macrophage at 5 uM after 48 hrs. The arrangement: scale not given: the % may be the effect or the level left. It is filed as functional. The method, boiled down:
(§1)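 Peritoneal macrophages from female albino Swiss mice were grown on glass slides in DMEM with 20% heat-inactivated FBS at 37 °C, 5% CO2. Cells were infected with L. amazonensis promastigotes at 1:10 cell:parasite for 4 h, then treated for 48 h. Slides were methanol-fixed and Giemsa-stained, and 500 random cells were scored for infection rate. Values are the mean of two experiments.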

Series [2] is described as follows: Cytotoxicity against Vero cells by MTT assay. The format is cell-based. To be noted: African green monkey. A digest of the protocol: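 Vero cells were exposed to compounds for 72 h at 37 °C, then incubated with MTT for 4 h. Formazan was dissolved in DMSO and read at 540 nm. CC50 was derived by linear regression, with ANOVA and Dunnett's test.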
(Tetrazolium dyes change colour on reduction, which living cells bring about.)

Series [3] has as its system Leishmania amazonensis. The series is described as follows: Reduction of Leishmania amazonensis 575 infection in mouse peritoneal macrophage at 25 uM after 48 hrs. More on the design: scale not given: the % may be the effect or the level left. The format is functional. The method, boiled down: as §1
In series [4] the test system is Leishmania amazonensis. Briefly: Antiprotozoal activity against Leishmania amazonensis 575 in vero cells. The format is functional, organism-based. To be noted: promastigotes, in the assay text read “promastigotes” for “in vero cells”. The method, boiled down: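 Axenic growth assay: L. amazonensis 575 promastigotes were grown in Schneider's medium with 5% heat-inactivated FBS, and T. cruzi Y epimastigotes in LIT medium with 10% FBS. Parasites at 1 × 10^6 cells/ml were exposed to 0.2–100 µM for 72 h at 28 °C. Survivors were counted in a Neubauer chamber. Three experiments were run in triplicate, and IC50 was derived by linear regression.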

Series [5] concerns Trypanosoma cruzi. Briefly: Antiprotozoal activity against Trypanosoma cruzi Y in vero cells. The format is functional, organism-based.
For another series, the system named is Leishmania chagasi. Briefly: Antiprotozoal activity against Leishmania chagasi PP75 in vero cells. The format is functional, organism-based.
In series [6] the test system is Leishmania amazonensis. The series is described as follows: Reduction of Leishmania amazonensis 575 infection in mouse peritoneal macrophage at 1 uM after 48 hrs. It is filed as functional. The arrangement: scale not given: the % may be the effect or the level left. The method, boiled down: as §1
Series [7] deals with Trypanosoma cruzi. Briefly: Reduction of Trypanosoma cruzi Y amastigotes infection in Vero cells at 25 uM after 48 hrs. The format is functional. The arrangement: scale not given: the % may be the effect or the level left. A digest of the protocol:
(§2)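 Vero cells on glass slides in DMEM with 5% FBS at 37 °C, 5% CO2 were infected with culture-derived trypomastigotes at 1:10 cell:parasite for 6 h. Non-adherent parasites were washed off, and cells were treated for 48 h. Slides were methanol-fixed and Giemsa-stained, and 500 random cells were examined at 1000× for infection rate. Values are the mean of two experiments.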

In series [8] the test system is Trypanosoma cruzi. The series is described as follows: Reduction of Trypanosoma cruzi Y amastigotes infection in Vero cells at 5 uM after 48 hrs. The arrangement: scale not given: the % may be the effect or the level left. It is filed as functional. A digest of the protocol: as §2
The test system of series [9] is Trypanosoma cruzi. The series is described as follows: Reduction of Trypanosoma cruzi Y amastigotes infection in Vero cells at 1 uM after 48 hrs. The arrangement: scale not given: the % may be the effect or the level left. The format is functional. A digest of the protocol:
as §2

Series [10] concerns Leishmania amazonensis. Briefly: Reduction of Leishmania amazonensis 575 amastigotes infection in mouse peritoneal macrophage at 10 uM after 48 hrs. More on the design: scale not given: the % may be the effect or the level left. It is filed as functional. The method, boiled down: as §1

As a reminder, the CC50 is the concentration at which the toxic effect on the cells reaches its halfway point. A word on the IC50: it is the concentration needed to halve the response being measured.

`O=S(=O)(Nc1cccc2cccnc12)c1cnc(Cl)c(Br)c1`: the Activity with Leishmania amazonensis [1] was 67.1%; in the series with Leishmania amazonensis [3] it was 84.8%; in the series on Leishmania amazonensis [6], 52%; with Trypanosoma cruzi [7], 96.4%; in the series with Trypanosoma cruzi [8], 85.2%; in the series on Trypanosoma cruzi [9], 78.6%. In [2], the CC50 was 67.4 µM. The IC50 in the series with Leishmania amazonensis [4] was 2.25 µM; in the series with Trypanosoma cruzi [5], 31.8 µM; with Leishmania chagasi, 0.56 µM.

In turn, `O=S(=O)(Nc1cccc2cccnc12)c1cc(Br)c(Br)s1` displayed a CC50 in [2] of 68.7 µM. The results for the IC50 with Leishmania amazonensis [4], with Trypanosoma cruzi [5] and with Leishmania chagasi were 2.85 µM, over 100 µM and 0.53 µM, respectively.

Consider `CCCc1ccc(S(=O)(=O)Nc2cc(OC)cc3ccc(C)nc23)cc1`, for which the IC50 in the series with Leishmania amazonensis [4], in the series on Trypanosoma cruzi [5] and in the series on Leishmania chagasi was over 100 µM in each case.

As for `O=[N+]([O-])c1ccc(S(=O)(=O)Nc2cccc3cccnc23)cc1`, the IC50 in the series on Leishmania amazonensis [4], in the series on Trypanosoma cruzi [5] and in the series on Leishmania chagasi was over 100 µM in each case.

`C[C@@H]1[C@H](O)[C@@H](C)/C=C/C=C/C=C/C=C/C=C/C=C/C=C/[C@H](O[C@@H]2O[C@H](C)[C@@H](O)[C@H](N)[C@@H]2O)C[C@@H]2O[C@](O)(C[C@@H](O)C[C@@H](O)[C@H](O)CC[C@@H](O)C[C@@H](O)CC(=O)O[C@H]1C)C[C@H](O)[C@H]2C(=O)O` [AMPHOTERICIN B] had a CC50 in [2] of 98.4 µM. Besides, the IC50 was 0.31 µM in the series on Leishmania amazonensis [4] and 0.25 µM in the series on Leishmania chagasi. In the series on Leishmania amazonensis [10], this compound gave an Activity of 97%.

Turning to `O=S(=O)(Nc1cccc2cccnc12)c1ccc(-c2ccccc2)cc1`, the Activity is 72.3% with Leishmania amazonensis [1], 82.1% in the series on Leishmania amazonensis [3] and 60% in the series with Leishmania amazonensis [6]. It took 245 µM to reach half-maximal cytotoxicity in [2] (CC50). The figures for the concentration for half-maximal inhibition (IC50) with Leishmania amazonensis [4], in the series with Trypanosoma cruzi [5] and with Leishmania chagasi were 6.27 µM, over 100 µM and 2.18 µM, respectively.

With `CCCc1ccc(S(=O)(=O)Nc2c(Br)cc(Br)c3cccnc23)cc1`, the IC50 in the series on Leishmania amazonensis [4], in the series on Trypanosoma cruzi [5] and in the series on Leishmania chagasi was over 100 µM in each case.

`CN(C)c1cccc2c(S(=O)(=O)Nc3cccc4cccnc34)cccc12`: the figures for the Activity with Leishmania amazonensis [1], in the series on Leishmania amazonensis [3] and in the series with Leishmania amazonensis [6] were 48.2%, “Toxic” and 25.7%, respectively. Moreover, in series [2], the CC50 is 84.2 µM. The IC50 in the series on Leishmania amazonensis [4] is 7.18 µM; with Trypanosoma cruzi [5] it was over 100 µM; with Leishmania chagasi, 3.53 µM.

`O=C(Cn1ccnc1[N+](=O)[O-])NCc1ccccc1` [BENZNIDAZOLE] showed a cytotoxic concentration (CC50) in series [2] of over 1000 µM. In the series on Trypanosoma cruzi [5], this compound registered an IC50 of 14.6 µM. The compound also gave an Activity in the series with Trypanosoma cruzi [7] of 92%.

As for `CC(C)c1cc(C(C)C)c(S(=O)(=O)Nc2cccc3cccnc23)c(C(C)C)c1`, the half-maximal inhibitory concentration (IC50) in the series with Leishmania amazonensis [4], in the series with Trypanosoma cruzi [5] and in the series on Leishmania chagasi was over 100 µM each time.

For the compound `O=S(=O)(Nc1cccc2cccnc12)c1ccc(F)cc1`, the IC50 in the series with Leishmania amazonensis [4], in the series with Trypanosoma cruzi [5] and in the series on Leishmania chagasi was over 100 µM in each case.

In the case of `O=S(=O)(Nc1cccc2cccnc12)c1cc(F)cc(F)c1`, it took 66.3 µM to reach half-maximal cytotoxicity in [2] (CC50). The concentration for half-maximal inhibition (IC50) in the series on Leishmania amazonensis [4] was 2.12 µM; in the series on Trypanosoma cruzi [5], over 100 µM; with Leishmania chagasi it was 0.45 µM.

`O=S(=O)(Nc1cccc2cccnc12)c1ccc(Br)cc1`: half-maximal cytotoxicity in series [2] (CC50) was put at 88.7 µM. Besides, the IC50 in the series with Leishmania amazonensis [4] was 4.94 µM; in the series with Trypanosoma cruzi [5], over 100 µM; in the series on Leishmania chagasi it was 2.99 µM.

As for `CCCc1ccc(S(=O)(=O)Nc2cccc3cccnc23)cc1`, the Activity with Leishmania amazonensis [1] came to 52.2%; with Leishmania amazonensis [3], 63.7%; in the series on Leishmania amazonensis [6], 18.7%. This compound also gave a CC50 in series [2] of 64.4 µM. For the same compound, the IC50 is 14.5 µM with Leishmania amazonensis [4], over 100 µM in the series with Trypanosoma cruzi [5] and 14 µM in the series with Leishmania chagasi.
